# RGS4 inh: inhibitors of human RGS4; hit rate 0.45% among 310,000; B-score at 10 µM; AID 463165; HEK293 M3R/RGS4 inducible, Fluo-4 calcium flux; active compounds read high; triggered by carbachol at its EC20;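 active = B-score, a plate-corrected calcium signal, over three deviations above library mean, with baseline fluorescence within five deviations of library mean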;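 note: RGS4 expression induced by doxycycline in cells with stable M3 receptor; B-score is computed from the integrated fluorescence ratio over baseline after carbachol; higher B-score means a larger calcium signal and so more RGS4 inhibition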
# Target sequence (P49798 whole entry, looked up): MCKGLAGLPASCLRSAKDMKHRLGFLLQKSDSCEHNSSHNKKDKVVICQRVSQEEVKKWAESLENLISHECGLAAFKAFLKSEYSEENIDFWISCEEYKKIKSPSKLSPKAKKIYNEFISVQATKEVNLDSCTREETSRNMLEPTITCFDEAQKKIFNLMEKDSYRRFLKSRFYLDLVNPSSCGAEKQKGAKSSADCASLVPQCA
# MrgX1 antagonist: human MrgX1 receptor antagonism, primary screen. Q96LB2. MRGX1-HEK293 calcium flux, Fluo-4, BAM8-22 antagonism; active compounds read low. B-score at 10 µM. hit rate 1.3% among 310,000. AID 588676;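 active = calcium-response B-score plate-corrected more than 3 library SD below zero, starting fluorescence within 5 deviations, no agonist response on first addition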;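 note: peak minus trough fluorescence over baseline after final BAM8-22 challenge near maximal dose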
# Target sequence (Q96LB2 whole entry, looked up): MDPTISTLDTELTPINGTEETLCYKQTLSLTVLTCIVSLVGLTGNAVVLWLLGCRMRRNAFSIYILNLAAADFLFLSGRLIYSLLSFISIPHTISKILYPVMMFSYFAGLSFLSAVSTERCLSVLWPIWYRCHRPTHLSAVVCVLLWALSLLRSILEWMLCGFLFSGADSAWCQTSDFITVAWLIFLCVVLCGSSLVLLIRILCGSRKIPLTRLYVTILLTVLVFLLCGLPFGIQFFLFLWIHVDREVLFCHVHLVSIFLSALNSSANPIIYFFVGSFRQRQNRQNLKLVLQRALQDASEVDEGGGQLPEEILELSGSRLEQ
# MrgX1 agonist: activates human MrgX1 receptor signaling; Q96LB2; MrgX1-HEK293 cells, Fluo-4 calcium fluorescence, agonist mode; active compounds read high; B-score at 10 µM; hit rate 0.44% among 310,000; AID 588627;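 active = calcium response B-score plate-corrected fluorescence ratio at least 3 library SD, with starting fluorescence B-score inside 5 SD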
#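 System – MrgX1-expressing HEK293 cells · Incubation – cells plated overnight, dye loaded 0.5 h 37 °C, 0.5 h room temperature · Technique – kinetic Fluo-4 NW fluorescence of intracellular calcium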
# RGS4 pot: RGS4 potentiation or activation | HEK293 M3R/inducible RGS4, carbachol calcium flux Fluo4; active compounds read low | B-score at 10 µM | hit rate 0.92% among 310,000 | AID 463111;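 active = B-score of the integrated calcium signal more than 4 SD below the library mean, with starting fluorescence not abnormally high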;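 note: negative B-score means reduced calcium response which marks RGS4 activation or potentiation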
#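 Material: Inducible-RGS4 HEK293 cells carrying M3 receptor; also added: carbachol at ECmax as muscarinic agonist stimulus; incubation: compound preincubation 20 min at room temperature before agonist; signal: Fluo4-AM (2 µM) calcium-flux fluorescence, kinetic read; measure: integrated calcium ratio converted to B score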
# MrgX1 PAM: human MrgX1 positive allosteric modulation, primary screen | Q96LB2 | MrgX1-HEK293, Fluo-4 calcium flux, FDSS; active compounds read high | B-score at 10 µM | hit rate 0.63% among 310,000 | AID 588675;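 active = plate-corrected calcium response at least 3 library SD above typical, normal starting fluorescence, not activating the receptor alone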;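 note: compound read alongside a low EC10 to EC30 dose of BAM8-22 agonist; peak minus trough fluorescence over baseline measured at the second addition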
# MrgX1 PAM conf: human MrgX1 positive allosteric modulation, re-confirmation. shares compounds with MrgX1 PAM. MrgX1-HEK293, Fluo-4 calcium fluorescence, FDSS. activation (ratio percentage), % at 10 µM. hit rate 13% among 1,200. AID 602413;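 active = ratio at least 3 SD above the weak peptide control, stable starting fluorescence, no direct agonism earlier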;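 note: compound followed by low BAM8-22 agonist challenge near EC20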
# MrgX1 antag conf: reconfirmed antagonist of human MrgX1 receptor signaling; MrgX1-HEK293, BAM8-22 calcium flux, Fluo-4; active compounds read low; hit rate 19% among 2,300; shares compounds with MrgX1 antagonist; AID 602420; remaining BAM8-22 calcium response % of control (active compounds read low), % at 10 µM;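 active = remaining agonist calcium response no higher than 100% minus 3 SD of agonist-only control wells, with starting fluorescence near control levels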;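 note: agonist BAM8-22 given at a near maximal EC90 to ECmax level; peak minus minimum fluorescence divided by baseline after agonist addition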
# HEK293 Ca flux: MrgX1 antagonist counter-screen hit in parental HEK293 cells. shares compounds with MrgX1 antagonist. Fluo-4 calcium fluorescence, FDSS. fluorescence ratio F(max-min)/F0 at 10 µM. hit rate 2% among 4,000. AID 624111;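 active = duplicate-averaged calcium fluorescence ratio at least three times the standard deviation of buffer wells, a nonspecific response in parental cells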
# HEK293 Ca counter: activity in parental HEK293 cells without MrgX1; shares compounds with MrgX1 antagonist; parental HEK293 calcium flux, Fluo-4 fluorescence ratio; active compounds read high; fluorescence ratio F(max-min)/F0 at 10 µM; hit rate 0.4% among 4,000; AID 624114;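 active = calcium fluorescence ratio, averaged over duplicates, at least 3 SD of the buffer-well ratio, meaning a nonspecific response in receptor-free cells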;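 note: untransfected parental HEK293 lacking MrgX1 used as counterscreen for MrgX1 allosteric activators; fluorescence change taken during the second addition on a kinetic imager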
# HEK293 Ca cntr2: activity in parental HEK293 cells lacking MrgX1 receptor; shares compounds with MrgX1 antagonist; Fluo-4 calcium fluorescence (FDSS); active compounds read high; fluorescence ratio F(max-min)/F0 at 10 µM; hit rate 8.7% among 4,000; AID 624115;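 active = calcium fluorescence ratio at least three times the spread of buffer wells, meaning a non-specific response in parental cells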
# A number is an active result; . = inactive; / = no result shown. The list is not random: actives were taken first. Their share in the collection is about 3.5%.
SMILES,RGS4 inh,MrgX1 antagonist,MrgX1 agonist,RGS4 pot,MrgX1 PAM,MrgX1 PAM conf,HEK293 Ca flux,HEK293 Ca counter,HEK293 Ca cntr2,others
Cn1c(=O)n(C)c2cc(C(N)=O)ccc21,.,.,.,.,14.7,.,.,.,.,
CN(C)c1ccc(S(=O)(=O)NCC(=O)NCc2ccccc2)cc1[N+](=O)[O-],.,.,.,.,.,/,/,/,/,
C/C(=C\C(=S)Nc1ccccc1)Nc1cccc2ccccc12,.,.,.,.,.,/,/,/,/,
Nc1nc(OCC(F)(F)F)cc(Oc2ccccc2F)n1,.,.,.,.,9.8,.,.,.,.,
COc1ccccc1/C=C/CN1CCN(Cc2ccc(F)cc2)C(CCO)C1 (centres undefined),.,.,.,.,.,/,/,/,/,
O=C1/C(=C/c2ccncc2)SC(=S)N1Cc1ccccc1,.,.,.,.,.,/,/,/,/,
COc1ccc(-c2csc(NC(=O)CS(=O)(=O)c3ccccc3)n2)cc1,.,.,.,.,12.2,6.8%,.,.,.,
O=C(CCCn1c(SCC(=O)c2ccc(F)cc2)nc2ccccc2c1=O)NCc1ccccc1,.,.,.,.,.,/,/,/,/,
CC1(C)CC(=O)c2sc(NS(=O)(=O)c3ccccc3)nc2C1,.,.,.,.,12.9,.,.,.,.,
CCn1c(C(=O)O)c(CC(=O)NC2CCCCCC2)c2ccccc21,.,.,.,.,.,/,/,/,/,
COC(=O)c1ccc(NC2(C#N)C(=O)Nc3ccccc32)cc1 (centres undefined),.,.,.,.,.,/,/,/,/,
Cc1cc(/C=C2/SC(=S)N(c3cccc(Cl)c3)C2=O)c(C)n1-c1cccnc1,.,.,.,.,19,.,.,.,.,
CCc1ccc(Nc2nnc(SCC(=O)Nc3cccc(S(=O)(=O)NC4=NCCCCC4)c3)s2)cc1,.,.,.,.,.,/,/,/,/,
CCCc1cc(C(N)=O)c(NC(=O)c2ccoc2C)s1,.,.,.,.,8.7,.,.,.,.,
Cc1ccc2nc(-c3cccc(Br)c3)cc(C(=O)NC3=NCCS3)c2c1,.,.,.,.,31,.,.,.,.,
CCOC(=O)c1sc(Nc2ccccc2Cl)nc1C,.,.,.,.,13.1,.,.,.,.,
COc1ccccc1-c1c(C)nn2c(N3CCC(C)CC3)cc(C)nc12,.,.,.,.,.,/,/,/,/,
Cc1cccc(CCNS(=O)(=O)c2ccc(S(=O)(=O)N3CCC(C)CC3)cc2)c1,.,.,.,.,.,/,/,/,/,
CCNc1nc(Sc2ccc(C)cc2)cc(C(F)(F)F)n1,.,.,.,.,6.8,15%,.,.,.,
CCOC(=O)C1CCCN(S(=O)(=O)c2cc3[nH]c(=O)c(=O)[nH]c3cc2C)C1 (centres undefined),.,.,.,.,.,/,/,/,/,
Cc1cc(/C=C2\Cc3ccccc3C2=O)c(C)n1-c1ccccc1,.,.,.,.,25,.,.,.,.,
O=C(CCl)Nc1cccc(Oc2ccccc2)c1,.,.,.,.,13,.,.,.,48,
COc1ccc(-c2cn3c(C)c(C(=O)N4CCCc5ccccc54)sc3n2)cc1,.,.,.,.,8.03,.,.,.,.,
CCCCCCCNC(=O)C1(CC2CC(c3ccc(Cl)cc3)=NO2)CCN(C(=O)C2CCCC2)CC1 (centres undefined),.,.,.,.,.,/,/,/,/,
COc1cccc(CN2CC(C(=O)N(C)Cc3nc4ccc(F)cc4[nH]3)CCC2=O)c1 (centres undefined),.,.,.,.,7,.,.,.,.,
SMILES,RGS4 inh,MrgX1 antagonist,MrgX1 agonist,RGS4 pot,MrgX1 PAM,MrgX1 PAM conf,HEK293 Ca flux,HEK293 Ca counter,HEK293 Ca cntr2,others
COc1ccc(C(=O)N2CCN(c3ccccc3OC)CC2)cc1,.,.,.,.,.,/,/,/,/,
CC(=O)C1C(c2ccc(C)cc2)c2c(noc2C)CC1(C)O (centres undefined),.,.,.,.,.,/,/,/,/,
Cc1nc(C)c(CCNC(=O)c2ccc(C(F)(F)F)cc2)s1,.,.,.,.,.,/,/,/,/,
Cc1ccc(Nc2ncnc3sccc23)c(C)c1,.,.,.,.,8,.,.,.,.,
COc1ccc(N(C)S(=O)(=O)c2ccc3c(c2)NC(=O)CO3)c(OC)c1,.,.,.,.,7,.,.,.,.,
O=C(CSc1ccccc1)Nc1ccccc1N1CCOCC1,.,.,.,.,8.5,.,.,.,.,
CC(C)(C)C(=O)[C@@H]1[C@@H]2C(=O)N(C3CCCCC3)C(=O)[C@@H]2[C@H]2c3ccccc3C=CN12,/,.,.,/,7.01,.,.,.,.,
COCCNC(=O)CN(C(=O)CCC(=O)Nc1nccs1)c1ccc2c(c1)OCO2,.,.,.,.,33,.,.,.,.,
COc1ccccc1C(O)(c1ccccc1)C(CN1CCOCC1)c1ccccc1 (centres undefined),.,.,.,.,9.1,.,.,.,.,
CCSc1nc2c(c(-c3ccc(C)o3)c1C#N)CCCC2,.,.,.,.,.,/,/,/,/,
O=C(CCCN1C(=O)C2CC=CCC2C1=O)Nc1ccccc1F (centres undefined),.,.,.,.,.,/,/,/,/,
COc1ccc(/C=C2\SC(=S)N(CCCC(=O)Nc3ccccc3C(=O)O)C2=O)cc1OC,.,.,.,.,22,.,.,.,53,
Cc1nn(-c2ccccc2)c2nc(C(F)(F)F)[nH]c(=O)c12,.,.,.,.,.,/,/,/,/,
Cc1c(-c2nc(N)nc(Nc3ccccc3)n2)oc2ccccc12,.,.,.,.,20,.,.,.,.,
Cc1cccc(-n2cnc3cc(C(=O)N4CCc5ccccc54)ccc32)c1,.,.,.,.,7.5,.,.,.,.,
COc1ccc(CN2C(=NC(=O)c3ccccc3)SC3CS(=O)(=O)CC32)cc1OC (centres undefined),.,.,.,.,.,/,/,/,/,
Cc1ccsc1C(=O)OCC(=O)N1CCc2ccccc2C1,.,.,.,.,8.9,.,.,.,.,
CCc1nnc(NC(=O)c2cccc(S(=O)(=O)N3CC(c4ccccc4)CC3=O)c2)s1 (centres undefined),.,.,.,.,.,/,/,/,/,
CCCN1CCC(CCOc2ccccc2)(C(=O)OCC)CC1,.,.,.,.,.,/,/,/,/,
Cc1nn(CCOc2ccccc2)c(=O)n1-c1ccccc1,.,.,.,.,.,/,/,/,/,
COc1cc(C(O)P(=O)(OCC(C)C)c2ccc(N(C)C)cc2)cc(OC)c1OC (centres undefined),.,.,.,.,.,/,/,/,/,

# Screening data as filed in PubChem.
